Sampled rows, rich in hits. Any-hit rate of the full collection: about 1.9%.
CR mimetic SO: reduction of superoxide in aged yeast, primary screen, HTS; S. cerevisiae aged cells, superoxide DHE fluorescence; stronger effect = lower value; superoxide response (% of plate mean), % at 10 µM; 330,000 compounds, 0.18% hits;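 active = superoxide response under a set limit, about three screen SD below normal, cut at about 65% in these data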;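 also: yeast aged for seven days with compound at 30 °C before DHE staining; 100% = average MFI of all compound-treated wells on the plate with controls excluded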
beta cell repl: inducers of MIN6 beta-cell proliferation, primary screen, ATP luminescence, uHTS; AID 2380, 2010; 330,000 compounds, 0.29% hits; MIN6 cells proliferation, ATPlite luminescence, 48 h; cells starved in 0.2% serum; 100% = growth in 10% serum; proliferation, % at 10 µM;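 active = compounds whose signal lies at least 3.5 SD above the mean of all wells on their plate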;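 also: 0% = DMSO-treated cells in low-serum medium and 100% = 10% serum control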
Rce1 inh: yeast Rce1p protease inhibitors, primary screen, biochemical, fluorescence, cell-free homogeneous | yeast membranes, quenched prenylated peptide cleavage fluorescence | calls only | 290,000 compounds, 0.27% hits | AID 2563, 2010;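 active = fall in fluorescence gain of 50% or more versus controls, with final raw signal at or below 3038400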;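 also: plate controls were neutral control wells for no effect and wells lacking membranes for full effect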
Target sequence (Q03530 whole entry, looked up): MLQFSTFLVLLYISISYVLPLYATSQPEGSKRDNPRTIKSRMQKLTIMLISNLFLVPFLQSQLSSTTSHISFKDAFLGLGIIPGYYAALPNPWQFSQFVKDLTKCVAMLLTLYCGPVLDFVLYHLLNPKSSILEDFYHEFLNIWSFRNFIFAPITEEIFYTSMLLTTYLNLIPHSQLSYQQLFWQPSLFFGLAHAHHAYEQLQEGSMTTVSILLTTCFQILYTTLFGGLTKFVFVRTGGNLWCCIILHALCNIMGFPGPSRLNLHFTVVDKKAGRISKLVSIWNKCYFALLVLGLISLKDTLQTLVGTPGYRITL
proKLK7 act: proKLK7 zymogen activators, primary screen, biochemical, fluorescence intensity. Kallikrein-7 (Homo sapiens), P49862. purified proKLK7, EDANS-DABCYL substrate fluorescence; 100% is mature enzyme control, 0% vehicle. activation, % at 7 µM. 370,000 compounds, 0.9% hits. AID 652039, 2013;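 active = activation above the mean of all tested compounds plus 3 SD, computed per campaign excluding outliers beyond control limits, cut at about 13% in these data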
Target sequence (P49862 whole entry, looked up): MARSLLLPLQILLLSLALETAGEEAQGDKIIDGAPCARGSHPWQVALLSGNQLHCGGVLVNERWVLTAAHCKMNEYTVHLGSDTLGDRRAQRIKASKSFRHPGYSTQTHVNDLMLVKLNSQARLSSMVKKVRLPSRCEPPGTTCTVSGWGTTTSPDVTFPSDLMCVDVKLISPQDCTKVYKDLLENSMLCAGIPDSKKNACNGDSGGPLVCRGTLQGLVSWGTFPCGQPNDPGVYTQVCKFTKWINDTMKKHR
T cell HTS: modulators of CD8 T cell-vesicle binding, primary screen, mouse 2C CD8+ T cells, flow cytometry; 2C CD8+ T cell-vesicle binding; stronger effect = lower value; 330,000 compounds, 0.068% hits; AID 2052, 2009; response (vesicle binding), % at 7 µM;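 active = response, share of CD8 T cells binding vesicles, and their 90th percentile fluorescence all below set limits, cut at about 80% in these data, passing the limit was not always enough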;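 also: values below 100% mean blocked vesicle binding to the CD8+ T cells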
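Incubation: binding step 1.5 h, 37 °C, antibody labelling 20 min, ice; system: murine 2C transgenic CD8+ T lymphocytes; technique: cytometric PE anti-B7-1 and Alexa647 anti-CD8 signals after 1% paraformaldehyde fixation; also added: QL9-charged Drosophila Ld/ICAM-1/B7-1 vesicles; control set: naked versus QL9-loaded vesicles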
V-ATPase pH: regulators of yeast V-ATPase proton pumping, primary screen, pHLuorin cytosolic pH fluorescence. S. cerevisiae. response, % at 10 µM. 350,000 compounds, 0.37% hits. AID 504577, 2011; in the data active = response mostly above about 7.3%, no sharp cut-off; inactive = mostly below about 5.4%; also: actives read high
proKLK7 act conf: proKLK7 zymogen activators, confirmation, biochemical, fluorescence intensity, triplicate. 3,200 compounds, 68% hits. activation, % at 7 µM. purified proKLK7, EDANS-DABCYL substrate fluorescence; scaled: vehicle 0, mature enzyme 100. shares compounds with proKLK7 act. AID 686949, 2013;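 active = activation, as change over the incubation, above the mean of all tested compounds plus 3 SD, cut at about 13% in these data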
EDANS-DABCYL int: EDANS-DABCYL substrate optical interference, artefact control for kallikrein-7 zymogen activator project, biochemical, fluorescence intensity, high throughput | shares compounds with proKLK7 act | no enzyme, 4 h; solvent 0%, active enzyme control 100% | activation, % at 7 µM | 3,200 compounds, 80% hits | AID 686952, 2013;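 active = activation above the all-compound mean plus 3 SD, ignoring values outside control-based bounds, cut at about 4.8% in these data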;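 also: value is the 4 h activation minus the activation read at time zero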
K7 EDANS ctr: counter-screen for kallikrein-7 activators: EDANS-DABCYL interference, dose response | AID 720493 | shares compounds with proKLK7 act | EDANS-DABCYL peptide fluorescence interference, no enzyme | 250 compounds, 20% hits | EC50, µM;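 active = compounds that raise the fluorescence signal in this interference counterscreen, with EC50 at or below 10 µM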;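 also: intact quenched peptide substrate alone read at 355 nm excitation and 520 nm emission; signal is fluorescence gain from T0 to T4 after four hours at room temperature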
An asterisk follows results filed as active; i = inactive; ? = inconclusive; / = no result given.

SMILES | CR mimetic SO | beta cell repl | Rce1 inh | proKLK7 act | T cell HTS | V-ATPase pH | proKLK7 act conf | EDANS-DABCYL int | others
CCOC(=O)Cn1c(C(F)(F)F)nc2nc(Cl)c(Cl)nc21 | / | / | / | 33.7* | / | 1.6 | 8.4 | 7.1*
Nc1nonc1N/N=C\c1ccccc1 | 85.8 | 0.0 | i | -0.1 | 323.6 | 0.6 | / | /
O=C1CN(C(=O)CNCc2ccc(Cl)cc2)c2ccccc2N1 | 113.9 | -1.8 | i | -0.3 | 124.3 | -1.3 | / | /
CCC(C)N(C(C)CC)S(=O)(=O)c1ccc2[nH]c(=O)oc2c1 (stereo unspecified) | / | / | / | 0.0 | / | / | / | /
CCCCn1c(CNC(=O)Cc2ccccc2)nc2ccccc21 | 114.1 | 0.2 | i | 0.4 | 431.9 | -0.2 | / | /
COc1ccc(/C=C(\C#N)C(=O)NCc2ccccc2)cc1 | 96.8 | -2.0 | i | 38.1* | 152.3 | 0.6 | -187.0 | -240.7
O=C(Nc1ncc2c(n1)-c1ccccc1OC2)c1ccccc1Cl | 131.4 | -1.6 | i | 15.7* | i | -0.1 | -0.4 | -2.2
CCOC(=O)c1[nH]c2ccc(F)cc2c1NC(=O)CCN1CCSCC1 | 98.1 | -1.7 | / | 0.2 | 250.9 | 1.0 | / | /
O=C(Nc1ccc(NC(=O)c2ccccc2O)cc1)Nc1ccc(F)cc1F | 95.3 | -1.2 | i | 30.9* | 321.3 | -6.2 | 15.9* | 10.4* | K7 EDANS ctr=9.71*
CCC1(O)C(=O)OCc2c1cc1n(c2=O)Cc2cc3cc(O)ccc3nc2-1 (stereo unspecified) | / | / | / | 63.9* | / | -2.6 | 74.1* | 76.8*
COC(=O)C1=C(C)N(Cc2cccc(C(F)(F)F)c2)C(=NCc2ccc(OC)cc2)NC1c1ccc(Cl)cc1 (stereo unspecified) | / | / | / | -0.1 | / | / | / | /
CN(C)CCCNC(=O)C[C@H]1C[C@H](C(=O)N2CCOCC2)[C@@]2(CCC3CCCC3)c3[nH]c4cc(-c5ccco5)ccc4c3CCN2C1=O | 109.8 | / | / | 68.2* | / | 1.7 | 51.4* | 51.1*
Cc1cc(=O)oc2cc3c(cc12)OCCO3 | 99.5 | 1.0 | i | 7.6 | 460.2 | 3.4 | / | /
O=c1[nH]c2cc3c(cc2cc1C(c1nnnn1CC1CCCO1)N1CCCCCC1)OCO3 (stereo unspecified) | / | 1.5 | i | / | / | / | / | /
CCCCc1cc(=O)oc2c(CN(C)C)c(O)c(Cl)cc12 | 104.3 | -1.1 | ? | 66.9* | 476.1 | 0.7 | 64.8* | 85.9*
CCCNS(=O)(=O)c1ccc(OCC(=O)OC)cc1 | 96.6 | -3.3 | i | 0.2 | 178.5 | 4.5 | / | /
COc1ccc(OCC(=O)Nc2c(Cl)ccc3nsnc23)cc1 | 109.5 | -0.5 | i | -0.3 | 161.3 | 4.2 | / | /
C[C@@H]1CN([C@@H](C)CO)C(=O)CCCn2nncc2CO[C@H]1CN(C)C(=O)Nc1ccc(N2CCN(C)CC2)cc1 | / | / | / | -0.2 | / | / | / | /
Cc1c(C)c2cc(Cl)c(O)c(CN(C)C)c2oc1=O | 87.0 | -0.8 | ? | 73.8* | 335.3 | 1.3 | 62.6* | 65.3*
Cc1csc(=O)n1CC(=O)OCC(=O)Nc1ccccc1C(C)C | 101.5 | -4.2 | / | -0.4 | 376.1 | -0.7 | / | /
C=C(C(=O)Nc1ccccc1)c1ccc(C)cc1 | 97.6 | -4.1 | i | 0.0 | 245.0 | 5.4 | / | /
O=C(COc1ccc(F)cc1Br)NCC1(N2CCOCC2)CCCCC1 | 90.8 | -5.2 | / | -0.7 | 450.6 | 5.1 | / | /
N#Cc1c(N)n(CCNC(=O)c2cccs2)c2nc3ccccc3nc12 | 100.9 | -1.4 | i | 53.2* | 141.0 | 1.4 | 70.6* | 82.2*
CN(C)CCCN(C(=O)/C=C/c1cccs1)c1nc2ccc(F)cc2s1 | 87.9 | -6.5 | i | 35.1* | 328.4 | 1.4 | 153.5* | 232.0*
NC(=O)c1nsc(C(=O)N(c2ccccc2)C(C(=O)NC2CCCCC2)c2ccc(O)cc2)c1N (stereo unspecified) | 92.1 | 1.2 | i | 12.8* | 294.6 | -0.9 | 5.2 | 30.9*
SMILES | CR mimetic SO | beta cell repl | Rce1 inh | proKLK7 act | T cell HTS | V-ATPase pH | proKLK7 act conf | EDANS-DABCYL int | others
Cc1ccc(C(=O)CSc2nnc(-c3ccccn3)n2-c2ccccc2)cc1 | / | / | / | 0.3 | / | / | / | /
COc1cc2sc(-c3ccc(S(C)(=O)=O)cc3)c(C(=O)NCc3ccc(C)o3)c2cc1OC | 100.3 | 4.2 | / | 13.7* | 288.8 | 1.7 | 23.3* | 31.2*
CCOc1cc2c(cc1/C=C/C(=O)O)OC(C)C2 (stereo unspecified) | 108.8 | -0.8 | ? | 61.8* | 548.3 | -0.5 | 72.4* | 69.2*
Cc1noc(C)c1S(=O)(=O)Nc1ccc(C(C)C)cc1 | 85.7 | -0.9 | i | -0.7 | 339.4 | 0.0 | / | /
COc1cccc(CN(C)C(=O)c2ccc(S(=O)(=O)Nc3ccccc3C)cc2)c1OC | / | / | / | -0.1 | / | -3.3 | / | /
C=CCOC(=O)COc1ccc2c(C)c(C)c(=O)oc2c1 | 95.0 | -4.0 | i | 14.9* | 156.7 | -2.9 | 10.7 | 14.1*
Cc1cccc(CNC(=O)c2ccc3c(c2)N(C)CCS3)c1 | 96.9 | 1.8 | i | 17.9* | 504.3 | 7.3 | -6.7 | -5.6
Cc1ccc2[nH]c3c(c2c1)SC(C)(C)CC3=O | 106.4 | -1.4 | / | 15.3* | 444.1 | 0.6 | 12.7* | 16.2*
COc1cc2c(cc1OC)C(CSc1ccccc1C(=O)O)=NC(C)(C)C2 | 98.7 | 1.6 | i | 13.8* | 245.8 | 2.4 | 5.7 | 5.2*
Nc1ccc2c(c1)[nH]c(=O)c1cc(N)ccc12 | / | / | / | 98.6* | / | -14.2 | 61.2* | 71.5*
O=C1NC(=O)C(Nc2cccc3ccccc23)S1 (stereo unspecified) | 93.6 | 0.2 | i | 0.3 | 303.4 | -4.4 | / | /
COC(=O)c1cccc(-n2c(C)cc(O)cc2=O)c1 | / | / | / | 0.1 | / | / | / | /
Cc1cccc(S(=O)(=O)N(C)C[C@H]2OCc3cn(nn3)CCCC(=O)N([C@@H](C)CO)C[C@@H]2C)c1 | / | / | / | -0.1 | / | 0.2 | / | /
O=C(NCc1ccco1)c1cccc(-c2cncc3nccn23)c1 | / | / | / | 15.8* | / | / | 19.7* | 19.0*
CC(=O)c1ccc(-c2nnc(CCC(=O)N3CCCC(C(=O)CC(C)C)C3)o2)s1 (stereo unspecified) | 86.1 | -2.6 | i | 0.4 | i | 0.4 | / | /
CC(=O)c1ccc(OCC(O)CN2CC(C)OC(C)C2)cc1 (stereo unspecified) | 90.5 | -2.9 | i | -0.3 | 318.6 | -5.2 | / | /
COc1cc2cc(CN(Cc3nnnn3Cc3ccccc3)CC3CCCO3)c(=O)[nH]c2cc1OC (stereo unspecified) | / | / | i | 40.8* | / | 1.3 | -4.7 | -10.7

Compound activity as filed in PubChem BioAssay.
